Compounds with a hit are over-represented: about 3.1% of the library has one in this group of screens.
rCAG RNA binder = binds r(CAG) RNA repeats | inhibition, % at 3 µM | AID 651821 | r(CAG) RNA repeat, TO-PRO-1 dye displacement fluorescence | 370,000 tested, 1.3% active;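 active means inhibition above the plate cutoff, the mean of all test compounds on that plate plus 3 SD, cut at about 35% in these data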;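 further: 0% = DMSO alone and 100% = 100 µM mitoxantrone as full dye displacement; higher means more dye released from RNA so lower well fluorescence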
UHRF1 MBD2 ctr = UHRF1 methyl-DNA binding inhibition; UHRF1 binding to methylated oligo, TR-FRET; inhibition, % at 4.4 µM; 370,000 tested, 0.75% active; AID 687016; in the data active means inhibition above about 21%;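 further: UHRF1 SRA domain binding a hemimethylated CpG hairpin DNA probe; 0% = median of test compound wells and 100% = reference inhibitor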
Target sequence (Q96T88 whole entry, looked up, the tested form may be a part): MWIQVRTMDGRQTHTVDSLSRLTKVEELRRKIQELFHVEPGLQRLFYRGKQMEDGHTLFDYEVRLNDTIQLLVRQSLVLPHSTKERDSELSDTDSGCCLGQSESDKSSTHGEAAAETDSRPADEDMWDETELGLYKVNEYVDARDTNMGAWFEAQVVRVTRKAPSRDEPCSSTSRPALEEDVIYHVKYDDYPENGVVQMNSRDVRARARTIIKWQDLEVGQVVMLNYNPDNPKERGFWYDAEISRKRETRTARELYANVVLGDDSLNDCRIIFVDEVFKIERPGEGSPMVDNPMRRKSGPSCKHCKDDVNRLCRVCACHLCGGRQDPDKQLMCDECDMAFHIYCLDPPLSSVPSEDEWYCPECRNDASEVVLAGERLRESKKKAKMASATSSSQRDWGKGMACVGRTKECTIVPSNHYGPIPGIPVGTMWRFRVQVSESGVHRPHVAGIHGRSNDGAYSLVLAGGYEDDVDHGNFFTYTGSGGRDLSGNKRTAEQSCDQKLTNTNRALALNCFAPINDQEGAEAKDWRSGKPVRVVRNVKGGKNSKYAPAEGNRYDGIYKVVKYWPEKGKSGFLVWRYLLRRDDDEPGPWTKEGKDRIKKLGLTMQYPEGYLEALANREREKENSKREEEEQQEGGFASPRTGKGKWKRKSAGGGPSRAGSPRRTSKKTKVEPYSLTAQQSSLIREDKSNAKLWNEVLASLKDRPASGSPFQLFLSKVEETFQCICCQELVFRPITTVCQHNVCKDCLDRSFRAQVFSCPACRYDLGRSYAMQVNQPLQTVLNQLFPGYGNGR
MBD2 DNA inh = inhibitors of human MBD2 binding to methylated oligonucleotide. Q9UBB5. TR-FRET. inhibition, % at 4.4 µM. 370,000 tested, 0.31% active. AID 686964; in the data active means inhibition above about 13%
CSN inh = inhibitors of human CSN-mediated cullin deneddylation | Q92905 | Purified CSN, SCF-Nedd8-OG deneddylation, fluorescence polarization | inhibition, % at 12.5 µM | 360,000 tested, 0.38% active;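 active means pattern-corrected inhibition above about 35%, with an unprinted fluorescence ratio check between 0.5 and 1.5, limit read from the data, passing the limit was not always enough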;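 further: 0% = enzyme with substrate and 100% = substrate without enzyme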
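Material: purified human Csn5 enzyme expressed in HEK293T cells / Medium: Tris buffer pH 7.5, NaCl, DTT, Tween-20, trehalose, ovalbumin / Compound dosing: 12.5 µM single point / Schedule: 90 min incubation of compound, enzyme and substrate at room temperature / Signal: fluorescence polarization of the substrate / Control set: no-enzyme wells high, enzyme-with-substrate wells low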
ATG4B inh = ATG4B (human) cysteine protease inhibition; Q9Y4P1; ATG4B cleavage of LC3-PLA2, NBD-HPC fluorescence, 1 h; inhibition, % at 8.33 µM; 340,000 tested, 0.51% active; AID 504462; in the data active means inhibition above about 40%
LEDGF integ inh = blocks HIV-1 LEDGF/p75-dependent DNA integration; TR-FRET IN-LEDGF/p75 DNA integration, Eu/Cy5; inhibition, % at 3.7 µM; 370,000 tested, 0.64% active; AID 743269;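 active means inhibition above the screen-wide mean plus 3 SD, cut at about 13% in these data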;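 further: signal is the Cy5 over europium emission ratio at 671 and 618 nm; 0% = plate median of compound wells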
Starred values were filed as active, the others as inactive; / = no result given; ! = not active in a repeat.

SMILES	rCAG RNA binder	UHRF1 MBD2 ctr	MBD2 DNA inh	CSN inh	ATG4B inh	LEDGF integ inh
CC(=O)NCC1=C(c2ccc(S(C)(=O)=O)cc2)C[C@@H]2CC[C@H]1N2CCOc1ccccc1	-0.8	-0.3	-6.3	/	/	-3.2
N#CCC[C@@H]1CC[C@]2(CCCN(Cc3ccncc3)C2)O1	0.7	0.5	2.8	/	/	0.0
C=CCCC(NC(=O)OCc1ccccc1)P(=O)(Oc1ccccc1)Oc1ccccc1 (stereo not drawn)	/	1.9	4.0	/	/	-2.4
COc1ccc(CCn2c(O)c(/C=N/N3CCOCC3)c(=O)[nH]c2=O)cc1OC	3.0	42.3*	-1.3	-3.9	5.1	-4.4
CCN(CC)C(=O)c1ccc2c(c1)C1C=CCC1C(C(=O)O)N2 (stereo not drawn)	46.0*	19.7	-2.3	9.8	10.1	39.0*
CN1C(=O)NC(=O)/C(=C/c2ccc([N+](=O)[O-])s2)C1=O	19.3	9.1	-1.6	4.1	1.9	2.6
Cc1ccc(OC(=O)N(C)C[C@@H]2OCc3ccccc3-c3c(n(C)c4ccccc34)C(=O)N([C@H](C)CO)C[C@H]2C)cc1	7.8	-1.6	-0.5	/	/	2.7
O=c1[nH]c(O)c(C=Nc2ccccc2Oc2ccccc2)c(=O)[nH]1	2.2	-0.9	4.7	47.7*	3.2	1.5
COC1=CC23CCCN2CCc2cc4c(cc2C3C1O)OCO4 (stereo not drawn)	3.7	43.0*	0.5	0.3	/	-2.5
CCOC(=O)CC[C@@H]1CC[C@]2(CCCN(Cc3ccccn3)C2)O1	0.0	0.1	0.6	/	/	1.3
COc1ccc(NC(=O)CN(C)C(=O)CSC(c2ccccc2)c2ccccc2)cc1	1.1	0.1	3.3	1.4	5.0	2.2
COc1ccc(N2C(=O)/C(=C/c3ccc(OC)c(OC)c3)C(=O)NC2=S)cc1	21.8	0.3	-5.1	-3.2	-2.1	0.6
CCC(C)c1ccc(N2C(=O)NC(=O)/C(=C/c3cccn3CCOc3ccc(C)cc3)C2=O)cc1 (stereo not drawn)	22.2	0.3	0.0	21.9	7.6	-2.2
CN1C(=O)NC(=O)/C(=C/c2ccc([N+](=O)[O-])o2)C1=O	20.7	65.2*	12.0	/	-6.0	36.7*
O=C1NC(=S)N(c2ccccc2F)C(=O)/C1=C\c1cccs1	13.7	2.6	0.6	7.2	-2.9	-2.8
OC1CN2CCC(O)C2C(O)C1O (stereo not drawn)	0.2	-3.2	2.7	/	/	0.7
CCOC(=O)[C@]12Cc3c(cc(OC)c(OC)c3OC)[C@H]1N(C)C(=O)c1ccccc12	-1.6	0.3	-0.9	-9.9	/	4.1
O=C(C[N+]12CCC(CC1)C(CO)C2)c1ccc([N+](=O)[O-])cc1 (stereo not drawn)	3.2	29.0*	3.5	-0.5	-2.4	-1.1
CCN(CC)C(=O)c1ccc2c(c1)C1C(Cl)C(Sc3ccccc3[N+](=O)[O-])CC1C(C(=O)O)N2 (stereo not drawn)	/	/	/	0.7	13.3	/
CCN(CC)C(=O)c1ccc(N(Cc2ccccc2)S(C)(=O)=O)cc1	-7.8	-0.1	2.9	1.8	-3.2	-1.3
CC(C)(C)n1nnnc1C(c1ccnc2ccccc12)N1CCC2(CC1)C(=O)NCN2c1ccccc1 (stereo not drawn)	4.0	-3.6	1.6	123.2*	/	1.6
CCOc1ccc(N2C(=O)/C(=C/c3ccco3)C(=O)NC2=S)cc1	/	/	/	104.5	80.8*	/
Cc1cccc(OP(N)(N)=O)c1C	2.5	-0.9	1.7	115.3*	3.1	-0.5
COc1ccc(CCn2c(O)c(C=Nc3ccc(NC(C)=O)cc3)c(=O)[nH]c2=O)cc1OC	-2.3	-1.6	-0.5	37.6*	10.2	-1.4
CC(=O)N1c2ccccc2C(c2ccccc2)=NCC1C(=O)NC1CCCCC1 (stereo not drawn)	-0.7	0.0	-0.4	/	/	1.9
SMILES	rCAG RNA binder	UHRF1 MBD2 ctr	MBD2 DNA inh	CSN inh	ATG4B inh	LEDGF integ inh
COc1ccc(-c2nc3ccc(Br)cn3c2CC(=O)N2CCCC2)cc1OC	8.5	23.4*	7.6	2.7	/	-0.4
CCCCn1c(N)c(C(=O)NCCN2CCOCC2)c2nc3ccccc3nc21	-0.9	-4.6	-6.9	36.5*	-3.3	1.8
COc1ccc(N=Nc2c(O)[nH]c(=S)[nH]c2=O)cc1	-10.6	-11.3	-14.9	57.9*	4.3	-0.4
Cc1ccc(OP(=O)(NCc2ccccc2)Oc2ccc(C)cc2)cc1	-5.7	22.7*	4.6	-2.7	28.1	2.3
O=C(O)c1ccc2c(c1)C1C(Cl)C(Sc3ccccc3[N+](=O)[O-])CC1C(c1cccc([N+](=O)[O-])c1)N2 (stereo not drawn)	/	/	/	32.9	48.2*	/
CCOc1ccc(N=Cc2c(O)n(CCc3ccc(OC)c(OC)c3)c(=O)[nH]c2=O)cc1	-1.8	0.6	5.5	29.1	1.0	-3.4
CN1C(=O)C(=Cc2ccc(N3CCCCCC3)o2)C(=O)N(C)C1=S	3.1	-2.1	0.0	164.2	-1.4	6.3
O=Cc1c(C(=O)O)n(Cc2ccc(Cl)cc2)c2ccccc12	20.2	-0.7	3.9	60.2*	25.3	-0.1
COC(=O)[C@@]1(O)c2c(oc3cccc(O)c3c2=O)C=C[C@H]1O	2.0	-1.4	3.2	/	/	1.0
Cc1ccsc1C(=O)C1CCCN(Cc2cnc(N3CCOCC3)s2)C1 (stereo not drawn)	-0.2	2.1	1.0	101.2*	2.5	-1.9
CCN(CC)P(=O)(NC(=O)C(Cl)(Cl)Cl)N(CC)CC.[Cl-].[Cl-].[Cl-].[Nd+3]	6.8	-2.4	4.7	104.2*!	8.7	-0.1
C=C1C/C(=C/C)C(=O)O[C@@H]2CCN3CC=C(COC(=O)[C@]1(C)O)[C@H]23	-0.9	-1.7	2.9	3.3	-9.5	-2.5
CN1C(=O)N(C)C(=O)C2(Sc3ccccc3C2=O)C1=O	-0.9	3.4	5.5	0.7	2.8	29.2*
O=C(NCCN1CCC2(CC1)C(=O)NCN2c1ccccc1)c1ccc(F)c(F)c1	-2.7	1.8	-1.7	/	/	0.3
O=c1c(C=Nc2cccnc2Cl)c(O)n(CCCCl)c(=O)n1C1CCCCC1	4.3	-5.0	-6.0	49.5*	3.1	4.0
C=CCN1C(=O)NC(=O)/C(=C/c2cccn2C)C1=O	5.2	-3.6	1.1	-3.4	-6.7	-1.6
O=C1C=C(N2CC2)c2ccccc2C1=O	32.3	6.2	-13.0	12.7	/	38.7*
O=c1[nH]c2ccccc2n1C1CCN(C(CCc2ccccc2)c2nnnn2C2CCCC2)CC1 (stereo not drawn)	2.5	0.0	-4.8	106.4*	/	-3.5
COc1ccc(N2C(=O)/C(=C/c3ccc(C)o3)C(=O)NC2=S)c(OC)c1	43.9*	3.1	-0.6	31.8	2.1	11.3
O=C(c1ccccc1)c1ccccc1N=Cc1c(O)[nH]c(=O)[nH]c1=O	1.6	-7.0	3.9	25.3	3.4	-2.3
CC(C)(C)n1nnnc1C1CN=C(c2ccccc2)c2cc(Cl)ccc2N1 (stereo not drawn)	-1.4	-3.6	-3.7	/	/	2.4
COc1ccc2c(c1OC)C(=O)OC2C1c2cc3c(cc2CCN1C)OCO3 (stereo not drawn)	-1.4	5.9	-4.0	2.6	-7.9	1.2

Source: PubChem BioAssay
